Source: ChEMBL document CHEMBL1781932 (J Med Chem, 2011)
In brackets after ≈: the same amount, converted by molar mass.

Legend:
Format in all cases: functional
[1] = system: Streptococcus pneumoniae; assay: Antimicrobial activity against tetracycline-susceptible Streptococcus pneumoniae isolate 106 by CLSI dilution method
In short: (§1)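 Broth microdilution per CLSI in fresh cation-adjusted Mueller Hinton broth, kept at 4 °C before testing, with defibrinated horse blood added as appropriate. Strains were from ATCC. MIC in µg/mL. Runs were accepted when comparator antibiotics against ATCC quality-control strains fell within recommended ranges.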

[2] = system: Enterococcus faecalis; assay: Antimicrobial activity against tetracycline-susceptible Enterococcus faecalis isolate 103 by CLSI dilution method; in short: as §1
[3] = system: Acinetobacter baumannii; assay: Antimicrobial activity against tetracycline-susceptible Acinetobacter baumannii isolate 110 by CLSI dilution method; in short: as §1
[4] = system: Streptococcus pneumoniae; assay: Antimicrobial activity against tetracycline-resistant Streptococcus pneumoniae isolate 160 harboring tetM gene by CLSI dilution method
[5] = system: Klebsiella pneumoniae; assay: Antimicrobial activity against tetracycline-resistant Klebsiella pneumoniae isolate 153 harboring tetA gene by CLSI dilution method
[6] = system: Pseudomonas aeruginosa; assay: Antimicrobial activity against tetracycline-susceptible Pseudomonas aeruginosa isolate 111 by CLSI dilution method; in short: as §1
[7] = system: Staphylococcus aureus; assay: Antimicrobial activity against tetracycline-resistant Staphylococcus aureus isolate 158 harboring tetK gene by CLSI dilution method
[8] = system: Staphylococcus aureus; assay: Antimicrobial activity against methicillin-, tetracycline-resistant Staphylococcus aureus isolate 161 harboring tetM gene by CLSI dilution method
[9] = system: Enterobacter cloacae; assay: Antimicrobial activity against tetracycline-susceptible Enterobacter cloacae isolate 108 by CLSI dilution method; in short: as §1
[10] = system: Escherichia coli; assay: Antimicrobial activity against tetracycline-resistant Escherichia coli isolate 155 harboring tetA gene by CLSI dilution method
[11] = system: Staphylococcus aureus; assay: Antimicrobial activity against tetracycline-susceptible Staphylococcus aureus isolate 101 by CLSI dilution method
[12] = system: Klebsiella pneumoniae; assay: Antimicrobial activity against tetracycline-susceptible Klebsiella pneumoniae isolate 109 by CLSI dilution method; in short: as §1
[13] = system: Escherichia coli; assay: Antimicrobial activity against tetracycline-susceptible Escherichia coli isolate 107 by CLSI dilution method; in short: as §1
[14] = system: Enterococcus faecalis; assay: Antimicrobial activity against tetracycline-resistant Enterococcus faecalis isolate 159 harboring […] gene by CLSI dilution method

| SMILES | MIC [1] [µg/mL] | MIC [2] [µg/mL] | MIC [3] [µg/mL] | MIC [4] [µg/mL] | MIC [5] [µg/mL] | MIC [6] [µg/mL] | MIC [7] [µg/mL] | MIC [8] [µg/mL] | MIC [9] [µg/mL] | MIC [10] [µg/mL] | MIC [11] [µg/mL] | MIC [12] [µg/mL] | MIC [13] [µg/mL] | MIC [14] [µg/mL] |
| --- | --- | --- | --- | --- | --- | --- | --- | --- | --- | --- | --- | --- | --- | --- |
| COC1CN(Cc2ccc3cc4c(c(O)c3c2)C(=O)C2=C(O)[C@]3(O)C(=O)C(C(N)=O)=C(O)[C@@H](N(C)C)[C@@H]3C[C@@H]2C4)C1 | 0.0625 (≈ 0.111 µM) | 1 (≈ 1.77 µM) | 2 (≈ 3.55 µM) | 0.5 (≈ 0.887 µM) | 16 (≈ 28.4 µM) | > 32 | 0.5 (≈ 0.887 µM) | 4 (≈ 7.1 µM) | 8 (≈ 14.2 µM) | 16 (≈ 28.4 µM) | 1 (≈ 1.77 µM) | 4 (≈ 7.1 µM) | 2 (≈ 3.55 µM) | 8 (≈ 14.2 µM) |
| CC(=O)NC1CN(Cc2ccc3cc4c(c(O)c3c2)C(=O)C2=C(O)[C@]3(O)C(=O)C(C(N)=O)=C(O)[C@@H](N(C)C)[C@@H]3C[C@@H]2C4)C1 | 0.25 (≈ 0.423 µM) | 2 (≈ 3.39 µM) | 16 (≈ 27.1 µM) | 2 (≈ 3.39 µM) | 16 (≈ 27.1 µM) | > 32 | 2 (≈ 3.39 µM) | 8 (≈ 13.5 µM) | 8 (≈ 13.5 µM) | 16 (≈ 27.1 µM) | 2 (≈ 3.39 µM) | 16 (≈ 27.1 µM) | 4 (≈ 6.77 µM) | 16 (≈ 27.1 µM) |
| CN(C)[C@@H]1C(O)=C(C(N)=O)C(=O)[C@@]2(O)C(O)=C3C(=O)c4c(cc5ccc(CN6CC(F)(F)C6)cc5c4O)C[C@H]3C[C@@H]12 | 2 (≈ 3.51 µM) | 1 (≈ 1.76 µM) | > 32 | 4 (≈ 7.02 µM) | > 32 | > 32 | 1 (≈ 1.76 µM) | 1 (≈ 1.76 µM) | > 32 | > 32 | 1 (≈ 1.76 µM) | > 32 | > 32 | 1 (≈ 1.76 µM) |
| CN(C)[C@@H]1C(O)=C(C(N)=O)C(=O)[C@@]2(O)C(O)=C3C(=O)c4c(cc5ccc(CN(C)S(C)(=O)=O)cc5c4O)C[C@H]3C[C@@H]12 | 1 (≈ 1.71 µM) | 2 (≈ 3.42 µM) | > 32 | 4 (≈ 6.83 µM) | > 32 | > 32 | 2 (≈ 3.42 µM) | 2 (≈ 3.42 µM) | > 32 | > 32 | 2 (≈ 3.42 µM) | > 32 | > 32 | 2 (≈ 3.42 µM) |
| CN(C)[C@@H]1C(O)=C(C(N)=O)C(=O)[C@@]2(O)C(O)=C3C(=O)c4c(cc5ccc(F)cc5c4O)C[C@H]3C[C@@H]12 | 2 (≈ 4.15 µM) | 0.25 (≈ 0.518 µM) | 4 (≈ 8.29 µM) | 8 (≈ 16.6 µM) | > 32 | > 32 | 0.25 (≈ 0.518 µM) | 0.5 (≈ 1.04 µM) | > 32 | > 32 | 0.5 (≈ 1.04 µM) | > 32 | 16 (≈ 33.2 µM) | 0.5 (≈ 1.04 µM) |
| CN(C)[C@@H]1C(O)=C(C(N)=O)C(=O)[C@@]2(O)C(O)=C3C(=O)c4c(c(Cl)c5ccc(F)cc5c4O)C[C@H]3C[C@@H]12 | > 32 | 2 (≈ 3.87 µM) | > 32 | > 32 | > 32 | > 32 | 2 (≈ 3.87 µM) | 2 (≈ 3.87 µM) | > 32 | > 32 | 2 (≈ 3.87 µM) | > 32 | > 32 | 2 (≈ 3.87 µM) |
| CN(C)[C@@H]1C(O)=C(C(N)=O)C(=O)[C@@]2(O)C(O)=C3C(=O)c4c(cc5c(CNC6CC6)cccc5c4O)C[C@H]3C[C@@H]12 | 0.5 (≈ 0.937 µM) | 4 (≈ 7.5 µM) | 4 (≈ 7.5 µM) | 4 (≈ 7.5 µM) | > 32 | > 32 | 1 (≈ 1.87 µM) | 16 (≈ 30 µM) | > 32 | > 32 | 2 (≈ 3.75 µM) | 32 (≈ 60 µM) | 16 (≈ 30 µM) | 16 (≈ 30 µM) |
| CNc1cccc2c(O)c3c(cc12)C[C@H]1C[C@H]2[C@H](N(C)C)C(O)=C(C(N)=O)C(=O)[C@@]2(O)C(O)=C1C3=O | 4 (≈ 8.11 µM) | 4 (≈ 8.11 µM) | 32 (≈ 64.8 µM) | 16 (≈ 32.4 µM) | > 32 | > 32 | 2 (≈ 4.05 µM) | 4 (≈ 8.11 µM) | > 32 | > 32 | 2 (≈ 4.05 µM) | > 32 | > 32 | 4 (≈ 8.11 µM) |
| CN(C)c1ccc2c(O)c3c(cc2c1)C[C@H]1C[C@H]2[C@H](N(C)C)C(O)=C(C(N)=O)C(=O)[C@@]2(O)C(O)=C1C3=O | 16 (≈ 31.5 µM) | 4 (≈ 7.88 µM) | > 32 | 32 (≈ 63 µM) | > 32 | > 32 | 2 (≈ 3.94 µM) | 4 (≈ 7.88 µM) | > 32 | > 32 | 2 (≈ 3.94 µM) | > 32 | > 32 | 4 (≈ 7.88 µM) |
| CN(C)[C@@H]1C(O)=C(C(N)=O)C(=O)[C@@]2(O)C(O)=C3C(=O)c4c(c(OCC(O)CO)c5ccc(CN6CCC6)cc5c4O)C[C@H]3C[C@@H]12 (some centres not stated) | 4 (≈ 6.41 µM) | 32 (≈ 51.3 µM) | > 32 | 16 (≈ 25.7 µM) | > 32 | > 32 | > 32 | > 32 | > 32 | > 32 | > 32 | > 32 | > 32 | > 32 |
| CNc1c2c(c(O)c3cc(CN4CCC4)ccc13)C(=O)C1=C(O)[C@]3(O)C(=O)C(C(N)=O)=C(O)[C@@H](N(C)C)[C@@H]3C[C@@H]1C2 | 0.25 (≈ 0.444 µM) | 4 (≈ 7.11 µM) | > 32 | 1 (≈ 1.78 µM) | > 32 | > 32 | 2 (≈ 3.55 µM) | 8 (≈ 14.2 µM) | 32 (≈ 56.9 µM) | > 32 | 2 (≈ 3.55 µM) | 32 (≈ 56.9 µM) | 4 (≈ 7.11 µM) | 8 (≈ 14.2 µM) |
| CN(C)[C@@H]1C(O)=C(C(N)=O)C(=O)[C@@]2(O)C(O)=C3C(=O)c4c(cc5ccc(-c6ccccc6)cc5c4O)C[C@H]3C[C@@H]12 | > 32 | 2 (≈ 3.7 µM) | > 32 | > 32 | > 32 | > 32 | 4 (≈ 7.4 µM) | 8 (≈ 14.8 µM) | > 32 | > 32 | 2 (≈ 3.7 µM) | > 32 | > 32 | 0.5 (≈ 0.925 µM) |
| CN(Cc1ccc2cc3c(c(O)c2c1)C(=O)C1=C(O)[C@]2(O)C(=O)C(C(N)=O)=C(O)[C@@H](N(C)C)[C@@H]2C[C@@H]1C3)c1ccccc1 | 2 (≈ 3.43 µM) | 4 (≈ 6.85 µM) | > 32 | 2 (≈ 3.43 µM) | > 32 | > 32 | 1 (≈ 1.71 µM) | 8 (≈ 13.7 µM) | > 32 | > 32 | 1 (≈ 1.71 µM) | > 32 | > 32 | 4 (≈ 6.85 µM) |
